Rows were chosen to be rich in hits. Some 2.9% of all compounds tested hit in one or more screens of this group.
S100A4 inh HTS = blocks human S100A4 binding to myosin IIA peptide. 0.14% of 360,000 active. S100A4/TAMRA-MyoIIA peptide fluorescence polarization. inhibition, % at 10.7 µM. AID 652163. P26447;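 active = mean inhibition of at least 70% across replicates, with every replicate also reaching that level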
Target sequence (P26447 whole entry, looked up): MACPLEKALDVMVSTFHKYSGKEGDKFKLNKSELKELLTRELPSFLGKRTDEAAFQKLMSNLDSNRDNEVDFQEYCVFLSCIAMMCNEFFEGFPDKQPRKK
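Material: S100A4 monomer (human). Medium: Calcium-containing HEPES buffer, pH 7.2. Probe or stimulus: labelled myosin peptide probe, 5 nM. Compound dosing: one concentration per compound. Timing: polarization read 5 min after assay mix addition, stable 5–60 min. Benchmarks: DMSO as neutral control, TFP as positive control.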
ERAP1 inh = inhibitors of human ERAP1 aminopeptidase. recombinant ERAP1, Leu-AMC fluorescence, 60 min. inhibition, % at 10.7 µM. 0.15% of 340,000 active;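 active = mean replicate inhibition of at least 30%, or all replicates individually reaching that 30% level; inactive = mean below 30% and not every replicate reaching it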
CAL PDZ FP-1 = blocks peptide binding to the human CAL PDZ domain | Q9HD26 | purified CAL PDZ, TMR-peptide fluorescence polarization, 1 h | inhibition, % at 24.9 µM | 0.92% of 300,000 active | AID 602252;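 active = mean inhibition of at least 30% with at least half of replicates also reaching 30%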
CAL PDZ FP-2 = human CAL PDZ-peptide interaction inhibition. purified CAL PDZ, TMR-peptide fluorescence polarization, 1 h. inhibition, % at 20 µM. 0.02% of 330,000 active. Q9HD26;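 active = highest replicate inhibition of at least 40%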
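Material: tagged CAL PDZ domain; buffer or medium: 25 mM sodium phosphate pH 7.4, 150 mM NaCl, TCEP, IgG, Thesit; compound dosing: single point, 20 µM; schedule: 1 h incubation at room temperature before polarization reading; measured by: FP readout, S and P plane fluorescence; read-out basis: percent inhibition from loss of millipolarization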
DENV2 CPE = protects cells from dengue virus 2 cytopathic effect | 1.7% of 350,000 active | DENV2-infected cells, cytopathic effect rescue, plate reader | CPE inhibition, % at 9.99 µM; in the data active = CPE inhibition above about 20%, passing the limit was not always enough; tested in BHK-21 cells
SIRT5 block = inhibitors of human sirtuin-5 desuccinylase. Q9NXA8. Purified SirT5, succinyl-peptide AMC, trypsin-coupled fluorescence. inhibition, % at 15 µM. 1.1% of 330,000 active. AID 652115; in the data active = inhibition above about 15%
Target sequence (Q9NXA8 whole entry, looked up): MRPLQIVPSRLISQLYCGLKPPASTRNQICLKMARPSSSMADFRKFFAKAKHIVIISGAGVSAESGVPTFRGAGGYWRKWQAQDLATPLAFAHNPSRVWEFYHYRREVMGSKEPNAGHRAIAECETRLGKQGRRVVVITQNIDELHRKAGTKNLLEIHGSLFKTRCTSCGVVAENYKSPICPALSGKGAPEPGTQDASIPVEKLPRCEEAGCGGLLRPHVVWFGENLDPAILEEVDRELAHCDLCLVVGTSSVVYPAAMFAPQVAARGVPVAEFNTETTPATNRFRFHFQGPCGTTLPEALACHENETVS
Each line names hits and unclear results; the compound was inactive in the other large screens.

COc1cccc(-c2ccc([C@@H]3[C@@H](CO)N4CCCCN(CC5CC5)C[C@H]34)cc2)c1	DENV2 CPE 43 (no result: CAL PDZ FP-1, CAL PDZ FP-2)
CN1C[C@H]2CON(C)[C@H]2C[C@H]1c1cccc(-c2ccc(C#N)cc2)c1	none
Cc1ccc(S(=O)(=O)N(C)C[C@H]2Oc3ncc(-c4ccncc4)cc3C(=O)N([C@@H](C)CO)C[C@@H]2C)cc1	SIRT5 block 32 (no result: CAL PDZ FP-1, CAL PDZ FP-2)
C[C@@H]1CN([C@@H](C)CO)C(=O)CCCn2nncc2CO[C@H]1CN(C)C(=O)Nc1ccccc1	DENV2 CPE 31 (no result: CAL PDZ FP-1, CAL PDZ FP-2)
C=C1c2cccc(O)c2C(=O)C2C(=O)[C@]3(O)C(=O)C(C(N)=O)C(=O)[C@@H](N(C)C)[C@@H]3[C@@H](O)[C@H]12 (some centres undefined)	SIRT5 block 46
O=C(C[C@H]1C=C[C@@H](NC(=O)c2ccc(F)cc2)[C@H](CO)O1)NCc1ccncn1	none (no result: CAL PDZ FP-1, CAL PDZ FP-2)
CNCc1cc(Br)c(OCC(=O)Nc2ccccc2OC)c(OC)c1	SIRT5 block 24
COc1ccc(S(=O)(=O)N[C@H]2CC[C@H](CC(=O)O)O[C@H]2CO)cc1	none (no result: CAL PDZ FP-1, CAL PDZ FP-2)
CC(=O)c1ccc(OCc2cc(C(=O)NCC3CCCCO3)no2)cc1 (centres undefined)	none
Cc1ccc(NC(=S)NCC23C=CC(O2)C2C(=O)N(c4ccc(C)cc4)C(=O)C23)cc1 (centres undefined)	DENV2 CPE 49
COc1cccc(-c2ccc([C@@H]3[C@@H](CO)N(C(=O)Cc4ccccc4)[C@H]3C#N)cc2)c1	none (no result: CAL PDZ FP-1, CAL PDZ FP-2)
COc1cc(C(=O)NCCNC(=O)C2CCCNC2=O)cc(OC)c1OC (centres undefined)	CAL PDZ FP-1 40
Cc1noc(C)c1NC(=O)Nc1ccc2c(c1)CC(=O)N([C@@H](C)CO)C[C@@H](C)[C@H](CN(C)Cc1ccncc1)O2	none (no result: CAL PDZ FP-1, CAL PDZ FP-2)
C[C@H](CO)N1C[C@H](C)[C@@H](CN(C)C)Oc2ccc(NC(=O)NC3CCCCC3)cc2CC1=O	none (no result: CAL PDZ FP-1, CAL PDZ FP-2)
N#Cc1cccc(-c2ccc(C3[C@H]4CNC[C@@H]3N4S(=O)(=O)c3cccc(F)c3)cc2)c1 (some centres undefined)	none (no result: CAL PDZ FP-1, CAL PDZ FP-2)
C[C@@H]1CCCCO[C@H](CN(C)C(=O)Nc2ccc(F)cc2)[C@@H](C)CN([C@@H](C)CO)C(=O)c2cc(NC(=O)NC3CCCCC3)ccc2O1	none (no result: CAL PDZ FP-1, CAL PDZ FP-2)
COc1ccc(S(=O)(=O)N2CCOC23CCN(S(=O)(=O)c2ccccc2)CC3)cc1	SIRT5 block 27 (no result: CAL PDZ FP-1)
CCC(=O)N1CC(=O)N2[C@H](CO)[C@H](c3ccc(C#Cc4cccc(F)c4)cc3)[C@H]2C1	none (no result: CAL PDZ FP-1, CAL PDZ FP-2)
C[C@H]1CN([C@@H](C)CO)C(=O)c2cc(NS(C)(=O)=O)ccc2O[C@@H]1CN(C)C(=O)Nc1ccc(C(F)(F)F)cc1	none (no result: CAL PDZ FP-1, CAL PDZ FP-2)
C[C@@H]1CN([C@H](C)CO)S(=O)(=O)c2ccc(-c3cccnc3)cc2O[C@@H]1CN(C)C(=O)CC1CC1	S100A4 inh HTS 108 (no result: CAL PDZ FP-1, CAL PDZ FP-2)
COCCOCC(O)CN1CCN(c2ccccc2)CC1 (centres undefined)	CAL PDZ FP-1 32 (no result: S100A4 inh HTS, ERAP1 inh, DENV2 CPE, SIRT5 block)
CCc1ccccc1NC(=O)CSC1=C(C#N)C(c2ccc(O)c(OC)c2)C2=C(CCCC2=O)N1 (centres undefined)	none (no result: S100A4 inh HTS, ERAP1 inh, DENV2 CPE, SIRT5 block)
CCC(CC)c1ncc[nH]1	none
C[C@@H]1CN([C@H](C)CO)C(=O)c2cc(NC(=O)Cc3cn(C)c4ccccc34)ccc2O[C@H]1CN(C)C(=O)NC1CCCCC1	none (no result: CAL PDZ FP-1, CAL PDZ FP-2)
C[C@@H]1CN([C@@H](C)CO)C(=O)Cc2cc(NC(=O)Cc3cn(C)c4ccccc34)ccc2O[C@@H]1CN(C)C(=O)Nc1ccc(F)cc1	none (no result: CAL PDZ FP-1, CAL PDZ FP-2)
COCC(=O)N(C)C[C@H]1Oc2cc(-c3ccncc3)ccc2S(=O)(=O)N([C@H](C)CO)C[C@H]1C	DENV2 CPE 74 (no result: CAL PDZ FP-1, CAL PDZ FP-2)
Cc1c(Cl)c(C(=O)N2CCCC2)nn1C	DENV2 CPE 121
Cc1c(C(=O)Oc2ccc(F)cc2)sc2ncn(Cc3cccc(F)c3)c(=O)c12	none
O=C(Nc1ccc(Cl)cc1)N1CCN(C(=O)C2CCCO2)CC1 (centres undefined)	none

Screening data from PubChem.
